Active and inactive are the calls of the source. Unless noted, the calls are words filed in the database; no cut-off is given here.
What was measured:
Phaedon cochleariae [1] = assay: Insecticidal activity against Phaedon cochleariae larvae in disk of Chinese cabbage leaf at 500 g/ha treated as spray; assay type: functional, organism-based
Procedure, shortened: (§1)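 This was sprayed on Chinese cabbage leaf disks. Once dry, disks were infested with mustard beetle larvae and mortality was scored after a set time. "+" denotes ≥80% larvae killed; n.a. denotes none killed.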

CHO [2] = assay: Cytotoxicity against CHO cells assessed as chromatin condensation after 48 hrs by fluorescence microscopy; assay type: cell-based, Cricetulus griseus; conditions: chinese hamster
Procedure, shortened: (§2)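 Sf9 or CHO cells were seeded in chamber slides the day before treatment and exposed to compound for 48 h. They were then PBS-washed, fixed in ice-cold methanol for 10 min on ice, and rinsed with acetone. After rehydration in PBS, cells were stained with 2 µM DAPI for 30 min. Nuclei were examined by fluorescence microscopy (×40) for chromatin condensation or fragmentation.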

Spodoptera frugiperda [3] = assay: Insecticidal activity against Spodoptera frugiperda larvae in disk of maize leaf at 500 g/ha treated as spray; assay type: functional, organism-based
Procedure, shortened: (§3)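 The same acetone/DMF/emulsifier formulation, diluted in emulsifier-containing water, was sprayed onto maize leaf disks. Dried disks were infested with fall armyworm larvae and mortality was assessed after a set time. "+" denotes ≥80% larvae killed; n.a. denotes no larvae killed.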

Sf9 [4] = assay: Cytotoxicity against Spodoptera frugiperda Sf9 cells assessed as chromatin condensation at 1 ppm after 48 hrs by fluorescence microscopy; assay type: functional, cell-based; procedure, shortened: as §2
CHO [5] = assay: Cytotoxicity against CHO cells assessed as chromatin condensation after 24 hrs by fluorescence microscopy; assay type: cell-based, Cricetulus griseus; conditions: chinese hamster
Sf9 [6] = assay: Cytotoxicity against Spodoptera frugiperda Sf9 cells assessed as chromatin condensation at 0.14 ppm after 48 hrs by fluorescence microscopy; assay type: functional, cell-based
Procedure, shortened: (§4)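 Sf9 cells seeded in 8-well slide chambers the day before, then exposed to compound for 48 h. After two PBS washes, cells were fixed in ice-cold methanol for 10 min on ice, given two short acetone washes, rehydrated in PBS and stained with Dapi (2 µM) for 30 min. Chromatin condensation/fragmentation scored by fluorescence microscopy with a x40 objective.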

Spodoptera frugiperda [7] = assay: Insecticidal activity against Spodoptera frugiperda larvae in disk of maize leaf at 4 g/ha treated as spray; assay type: functional, organism-based; procedure, shortened: as §3
Phaedon cochleariae [8] = assay: Insecticidal activity against Phaedon cochleariae larvae in disk of Chinese cabbage leaf at 20 g/ha treated as spray; assay type: functional, organism-based; procedure, shortened: as §1
Bos taurus = species on record: Bos taurus; assay: Inhibition of bovine tubulin polymerization
Procedure, shortened: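 Tubulin (>99% pure, 300 µg/sample) was suspended at 4 °C in G-PEM buffer (80 mM PIPES, 2 mM MgCl2, 0.5 mM EGTA, 1.0 mM GTP, pH 6.9) plus 5% glycerol, with or without compound. Colchicine and taxol served as standards. Polymerization at 37 °C was followed as absorbance at 340 nm every 1 min for up to 60 min.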

Phaedon cochleariae [9] = assay: Insecticidal activity against Phaedon cochleariae larvae in disk of Chinese cabbage leaf at 4 g/ha treated as spray; assay type: functional, organism-based; procedure, shortened: as §1
Phaedon cochleariae [10] = assay: Insecticidal activity against Phaedon cochleariae larvae in disk of Chinese cabbage leaf treated as spray; assay type: functional, organism-based
Sf9 [11] = assay: Cytotoxicity against Spodoptera frugiperda Sf9 cells assessed as chromatin condensation at 3 ppm after 48 hrs by fluorescence microscopy; assay type: functional, cell-based; procedure, shortened: as §2
Spodoptera frugiperda [12] = assay: Insecticidal activity against Spodoptera frugiperda larvae in disk of maize leaf treated as spray; assay type: functional, organism-based
Sf9 [13] = assay: Cytotoxicity against Spodoptera frugiperda Sf9 cells assessed as chromatin condensation at 10 ppm after 48 hrs by fluorescence microscopy; assay type: functional, cell-based; procedure, shortened: as §2
Sf9 [14] = assay: Cytotoxicity against Spodoptera frugiperda Sf9 cells assessed as chromatin condensation at >10 ppm after 48 hrs by fluorescence microscopy; assay type: functional, cell-based; procedure, shortened: as §4
Spodoptera frugiperda [15] = assay: Insecticidal activity against Spodoptera frugiperda larvae in disk of maize leaf at 20 g/ha treated as spray; assay type: functional, organism-based
Procedure, shortened: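 Maize leaf disks (Zea mays) were sprayed, allowed to dry, then populated with S. frugiperda larvae. Mortality was scored after the desired time; '+' means at least 80% of larvae killed, 'n.a.' means none killed.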

**Q.** Which Activity (Phaedon cochleariae [1]) does the source give for `CCN1C2=C(C(=O)OC2)C(c2cc(OC)cc(OC)c2)c2cc3c(cc21)OCO3` (stereo not drawn) here?
**A.** Active

**Q.** And the Activity (CHO [2])?
**A.** Toxic

**Q.** What about the Activity (Spodoptera frugiperda [3]) of the same compound?
**A.** Active

**Q.** And the Activity (Sf9 [4])?
**A.** Active

**Q.** And the Activity (CHO [5])?
**A.** Toxic

**Q.** Which results are given for `CCOc1ccc2c(c1)NC1=C(C(=O)OC1)C2c1cc(OC)cc(OC)c1` (stereo not drawn)?
**A.** Activity (Sf9 [6]): Active; Activity (Phaedon cochleariae [1]): Active; Activity (CHO [2]): Toxic; Activity (Spodoptera frugiperda [7]): Active; Activity (CHO [5]): Toxic

**Q.** With `COc1cc(OC)cc(C2C3=C(COC3=O)Nc3c2ccc(OC)c3OC)c1` (stereo not drawn) as the compound, how does the Activity (Sf9 [6]) read?
**A.** Active

**Q.** What about the Activity (CHO [2]) of the same compound?
**A.** Toxic

**Q.** What about the Activity (Phaedon cochleariae [8]) of the same compound?
**A.** Active

**Q.** What about the Activity (Spodoptera frugiperda [7]) of the same compound?
**A.** Active

**Q.** And the inhibition (Bos taurus)?
**A.** Active

**Q.** What about the Activity (CHO [5]) of the same compound?
**A.** Toxic

**Q.** Which results are given for `COc1cc(OC)cc(C2C3=C(COC3=O)Nc3c(OC)cc(OC)cc32)c1` (stereo not drawn)?
**A.** Activity (Spodoptera frugiperda [3]): Active; Activity (Phaedon cochleariae [9]): Active

**Q.** How did the Activity (Phaedon cochleariae [10]) turn out when `O=C1CCC2=C1C(c1cccc(Cl)c1)c1cc3c(cc1N2)OCO3` (stereo not drawn) was run?
**A.** inactive

**Q.** And the Activity (Sf9 [11])?
**A.** Active

**Q.** What about the Activity (CHO [2]) of the same compound?
**A.** Toxic

**Q.** And the Activity (CHO [5])?
**A.** Toxic

**Q.** And the Activity (Spodoptera frugiperda [12])?
**A.** inactive

**Q.** With `O=C1OCC2=C1C(c1ccccc1Cl)c1cc3c(cc1N2)OCO3` (stereo not drawn) as the compound, how does the Activity (Sf9 [13]) read?
**A.** Active

**Q.** And the Activity (Phaedon cochleariae [10])?
**A.** inactive

**Q.** And the Activity (CHO [2])?
**A.** Toxic

**Q.** And the Activity (CHO [5])?
**A.** Toxic

**Q.** What about the Activity (Spodoptera frugiperda [12]) of the same compound?
**A.** inactive

**Q.** What does the source list for `COc1cc(OC)cc([C@@H]2C3=C(COC3=O)Nc3cc(OC)ccc32)c1`?
**A.** Activity (CHO [2]): Toxic; Activity (Sf9 [14]): Active; Activity (CHO [5]): Toxic

**Q.** How did the Activity (Phaedon cochleariae [8]) turn out when `COc1cc(OC)cc(C2C3=C(COC3=O)Nc3cc(OC)ccc32)c1` (stereo not drawn) was run?
**A.** Active

**Q.** What about the Activity (Spodoptera frugiperda [7]) of the same compound?
**A.** Active

**Q.** Which results are given for `COc1cc(OC)cc(C2C3=C(COC3=O)Nc3cc(OC)c(OC)cc32)c1` (stereo not drawn)?
**A.** Activity (Phaedon cochleariae [1]): Active; Activity (CHO [2]): Toxic; Activity (Spodoptera frugiperda [3]): Active; Activity (Sf9 [4]): Active; Activity (CHO [5]): Toxic

**Q.** Which inhibition (Bos taurus) does the source give for `CC(=O)O[C@H]1C(=O)[C@@]2(C)[C@H]([C@H](OC(=O)c3ccccc3)[C@]3(O)C[C@H](OC(=O)[C@H](O)[C@@H](NC(=O)c4ccccc4)c4ccccc4)C(C)=C1C3(C)C)[C@]1(OC(C)=O)CO[C@@H]1C[C@@H]2O` here?
**A.** inactive

**Q.** For `COc1cc(OC)cc([C@H]2C3=C(COC3=O)Nc3cc(OC)ccc32)c1`, which Activity (Sf9 [6]) is on record?
**A.** Active

**Q.** Which results are given for `COc1ccc2c(c1)NC1=C(C(=O)OC1)C2c1cc(OC)c(OC)c(OC)c1` (stereo not drawn)?
**A.** Activity (Phaedon cochleariae [1]): Active; Activity (Spodoptera frugiperda [15]): Active

**Q.** Which results are given for `COc1ccc(C2C3=C(COC3=O)Nc3cc4c(cc32)OCO4)cc1OC` (stereo not drawn)?
**A.** Activity (Phaedon cochleariae [10]): inactive; Activity (Sf9 [11]): Active; Activity (CHO [2]): Toxic; Activity (CHO [5]): Toxic; Activity (Spodoptera frugiperda [12]): inactive

**Q.** How did the Activity (Phaedon cochleariae [8]) turn out when `COc1cc(OC)cc(C2C3=C(COC3=O)Nc3cc4c(cc32)OCO4)c1` (stereo not drawn) was run?
**A.** Active

**Q.** What about the Activity (Spodoptera frugiperda [15]) of the same compound?
**A.** Active

**Q.** Which Activity (Phaedon cochleariae [10]) does the source give for `COc1cc(OC)cc(C2C3=C(COC3=O)Nc3cc(OC(C)C)ccc32)c1` (stereo not drawn) here?
**A.** inactive

**Q.** And the Activity (Sf9 [11])?
**A.** Active

**Q.** And the Activity (CHO [2])?
**A.** Toxic

**Q.** And the Activity (Spodoptera frugiperda [3])?
**A.** Active

**Q.** What about the Activity (CHO [5]) of the same compound?
**A.** Toxic

**Q.** `COc1cc2c(c(OC)c1OC)-c1ccc(OC)c(=O)cc1[C@@H](NC(C)=O)CC2` [COLCHICINE] was tested. Which Activity (Sf9 [6]) did it give?
**A.** Active

**Q.** What about the Activity (CHO [2]) of the same compound?
**A.** Toxic

**Q.** What about the inhibition (Bos taurus) of the same compound?
**A.** Active

**Q.** And the Activity (CHO [5])?
**A.** Toxic
